Data set [1] in a line: Compound was evaluated for the ratio of apparent inactivation rate constant k2 to apparent binding constant Ki. The settings on record: read-out: k2 / Ki. In a few lines: (§1)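 Mercurial papain activated with L-cysteine for 45 min at 25 °C in 50 mM phosphate, 1 mM EDTA, pH 6.2. Papain (0.11 μM) was incubated at 25 °C and pH 6.2, in 20% CH3CN, with excess inhibitor. Aliquots taken about every 10 min were diluted 10-fold into buffer containing 2 mM Cbz-Gly-ONp. Residual activity was read at 340 nm, corrected for spontaneous hydrolysis, and analysed by Kitz–Wilson plot.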

For data set [2], the target named is T1, Papain (Carica papaya) (UniProt P00784).
T1 sequence (whole entry): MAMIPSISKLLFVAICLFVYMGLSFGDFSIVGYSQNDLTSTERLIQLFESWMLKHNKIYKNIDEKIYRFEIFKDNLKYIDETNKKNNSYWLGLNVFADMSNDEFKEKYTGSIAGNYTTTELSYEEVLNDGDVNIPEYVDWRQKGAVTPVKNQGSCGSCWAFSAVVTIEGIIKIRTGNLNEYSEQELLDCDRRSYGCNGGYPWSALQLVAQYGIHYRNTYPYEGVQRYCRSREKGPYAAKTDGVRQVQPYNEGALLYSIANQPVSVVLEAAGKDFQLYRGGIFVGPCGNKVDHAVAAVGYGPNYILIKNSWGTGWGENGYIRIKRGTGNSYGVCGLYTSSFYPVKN
Briefly: Compound was evaluated for papain inactivation. [I] is the inhibitor concentration; 60-500. Type of data set: functional. In a few lines:
as §1

The target of data set [3] is T1, Papain (Carica papaya). Briefly: Compound was evaluated for papain inactivation. [I] is the inhibitor concentration; 1.42-10. Type of data set: functional. In a few lines:
as §1

The target of data set [4] is T1, Papain (Carica papaya). Briefly: Compound was evaluated for papain inactivation. [I] is the inhibitor concentration; 30-450. Type of data set: functional. In a few lines: as §1
In data set [5] the target is T1, Papain (Carica papaya). Briefly: Compound was evaluated for papain inactivation. [I] is the inhibitor concentration; 0.05-1.08. Type of data set: functional. In a few lines:
as §1

The target in data set [6] is T1, Papain (Carica papaya). Briefly: Compound was evaluated for papain inactivation. [I] is the inhibitor concentration; 80-160. Type of data set: functional. In a few lines:
as §1

In data set [7] the target is T1, Papain (Carica papaya). Briefly: Compound was evaluated for papain inactivation. [I] is the inhibitor concentration; 2-30. Type of data set: functional. In a few lines: as §1
For data set [8], the target named is T1, Papain (Carica papaya). Briefly: Compound was evaluated for papain inactivation. [I] is the inhibitor concentration; 1-8. Type of data set: functional. In a few lines:
as §1

The target in data set [9] is T1, Papain (Carica papaya). Briefly: Compound was evaluated for papain inactivation. [I] is the inhibitor concentration; 0.87-10. Type of data set: functional. In a few lines: as §1
Data set [10] concerns the target T1, Papain (Carica papaya). Briefly: Compound was evaluated for papain inactivation. [I] is the inhibitor concentration; 6-35. Type of data set: functional. In a few lines:
as §1

The target in data set [11] is T1, Papain (Carica papaya). Briefly: Compound was evaluated for papain inactivation. [I] is the inhibitor concentration; 0.07-0.58. Type of data set: functional. In a few lines: as §1
Data set [12] addresses T1, Papain (Carica papaya). Briefly: Compound was evaluated for papain inactivation. [I] is the inhibitor concentration; 60-1000. Type of data set: functional. In a few lines:
as §1

In the case of `CC(=O)NC(Cc1ccccc1)C(=O)NC/C=C/C#N` (stereo unspecified), the kinact/KI in data set [1] came to 1.7 M⁻¹ s⁻¹. At Papain (Carica papaya) [2], the I was 60 µM.
Turning to `COC(=O)/C=C/CNC(=O)c1ccccc1`, the I on Papain (Carica papaya) [3] worked out at 1.42 mM. In addition, in [1], the kinact/KI was 0.05 M⁻¹ s⁻¹.
Take `CC(=O)NC(Cc1ccccc1)C(=O)NC/C=C/C(=O)O` (stereo unspecified): the I at Papain (Carica papaya) [4] came to 30 µM. For the same compound, the kinact/KI in data set [1] came to 5 M⁻¹ s⁻¹.
The compound `COC(=O)/C=C/CNC(=O)[C@@H](CC(C)C)NC(C)=O` displayed an I on Papain (Carica papaya) [5] of 0.056 mM. Besides, in data set [1], the kinact/KI stood at 2.46 M⁻¹ s⁻¹.
Turning to `CC(=O)NC(Cc1ccccc1)C(=O)NC/C=C/c1ccc([N+](=O)[O-])cc1` (stereo unspecified), the I on Papain (Carica papaya) [6] was 80 µM.
In turn, `CC(=O)NC(Cc1ccccc1)C(=O)NC/C=C/S(C)(=O)=O` (stereo unspecified) came in with an I at Papain (Carica papaya) [7] of 2 µM. Besides, the kinact/KI in data set [1] amounted to 18.7 M⁻¹ s⁻¹.
`COC(=O)/C=C/CNC(=O)[C@H](Cc1ccccc1)NC(C)=O` yielded an I on Papain (Carica papaya) [8] of 1 mM. Moreover, in [1], the kinact/KI turned out to be 0.25 M⁻¹ s⁻¹.
The compound `COC(=O)/C=C/CNC(=O)CCc1ccccc1` registered an I on Papain (Carica papaya) [9] of 0.87 mM. For the same compound, in data set [1], the kinact/KI was 0.23 M⁻¹ s⁻¹.
As to `COC(=O)/C=C/CNC(=O)C(Cc1ccccc1)NC(C)=O` (stereo unspecified), the I at Papain (Carica papaya) [10] is 6 µM. The kinact/KI in data set [1] turned out to be 26.1 M⁻¹ s⁻¹.
`COC(=O)/C=C/CNC(=O)[C@@H](CCSC)NC(C)=O`: the I at Papain (Carica papaya) [11] was determined as 0.07 mM. In data set [1], the kinact/KI amounted to 2.06 M⁻¹ s⁻¹.
At Papain (Carica papaya) [12], `CC(=O)NC(Cc1ccccc1)C(=O)NC/C=C/C(N)=O` (stereo unspecified) had an I of 60 µM. For the same compound, the kinact/KI in data set [1] turned out to be 1.1 M⁻¹ s⁻¹.
